Source: ChEMBL document CHEMBL1124387, “Cardiotonic agents. 9. Synthesis and biological evaluation of a series of (E)-4,5-dihydro-6-[2-[4-(1H-imidazol-1-yl)phenyl]ethenyl]-3 (2H)-pyridazinones: a novel class of compounds with positive inotropic, antithrombotic, and vasodilatory activities for the treatment of congestive heart failure” (J Med Chem, 1989)
Several values for one entry are separate records, joined by “and”; a condition that tells them apart may be missing. Equal entries are not always repeated.

How the values were obtained:
[1] = organism: Canis familiaris; assay: 50% increase in myocardial contractility (dP/dT max) in dogs; type: functional, Canis lupus familiaris, Myocardium
In short: (§1)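 Acutely instrumented anesthetized dogs (n = 6), 30-min control period. Compound in 0.9% saline, or dilute HCl diluted with saline, at 0.1 mL/kg iv over 1 min. At least four ascending half-log doses, 10 min apart, one compound per animal. Recorded: LV dP/dtmax, heart rate, aortic pressure and forelimb resistance. Values are maximum response from control average ± SEM.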

[2] = organism: Homo sapiens; assay: In vitro inhibition of ADP stimulated platelet aggregation in human thrombocyte enriched plasma; type: functional
In short: (§2)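 Human platelet-rich plasma from aspirin/NSAID-free donors, adjusted to 250 000 platelets/μL with platelet-poor plasma. Drug in DMSO/saline (1% DMSO final) was added before ADP or collagen, with doses set by titration. Read-out was aggregation extent (ADP, curve height) or rate (collagen, major slope) as % of saline control.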

[3] = organism: Homo sapiens; assay: In vitro inhibition of collagen stimulated platelet aggregation in human thrombocyte enriched plasma; type: functional; in short: as §2
[4] = Inhibition of phosphodiesterase 3 from guinea pig cardiac tissue at 1E-7-1E-4M or 1.0E-6 to 1E-3 M; set-up: species or system Cavia porcellus
In short: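 Fraction III cAMP-PDE from guinea pig heart or human platelets. Substrate [3H]cyclic AMP 1.0 μM at 30°C, with hydrolysis held to ≤10-20% and kept linear over 30 min. Compounds in DMSO, 2.5% final.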

[5] = molecular target: T1, Phosphodiesterase 3 (Homo sapiens, UniProt Q14432+Q13370); assay: Inhibition of Phosphodiesterase 3 from human platelets at 1E-7-1E-4M or 1.0E-6 to 1E-3 M
In short: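 Fraction III cAMP-PDE from guinea pig heart or human platelets. Substrate [3H]cyclic AMP 1.0 μM at 30°C, with hydrolysis held to ≤10-20% and kept linear over 30 min.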

[6] = Partition coefficient (logP); type: physicochemical; settings: octanol/water
[7] = organism: Homo sapiens; assay: In vitro inhibition of ADP stimulated platelet aggregation in human whole blood; type: functional
In short: (§3)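 Human whole blood from aspirin/NSAID-free fasted donors, read by impedance aggregometry 5 min after adding ADP or collagen. Aggregation expressed as % of control (2-6 replicates), plotted against log drug concentration; IC50 obtained by extrapolation.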

[8] = organism: Homo sapiens; assay: In vitro inhibition of collagen stimulated platelet aggregation in human whole blood; type: functional; in short: as §3
[9] = molecular target: T1, Phosphodiesterase 3; assay: Inhibition of phosphodiesterase 3 from human platelets at 1E-7-1E-4M or 1.0E-6 to 1E-3 M
[10] = test system: Canis familiaris; assay: (§4) Percentage increase in left ventricular contractility in anesthetized dog; type: functional, Canis lupus familiaris, Heart left ventricle
[11] = test system: Canis familiaris; assay: as §4; type: functional, Canis lupus familiaris, Heart left ventricle; remark: listed apart in the source
[12] = organism: Canis familiaris; assay: Weight of thrombus; type: functional, Canis lupus familiaris
In short: (§5)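 Pentobarbital-anesthetized (32 mg/kg iv), ventilated dogs, allowed 30 min to stabilize. Continuous infusion of compound (1.0, 3.0 or 10.0 μg/kg/min) or saline began 15 min before 50 μA current was applied to an intraluminal electrode in the circumflex coronary artery. After 60 min of stimulation the animals were euthanized and the thrombus dissected and weighed. One treatment per animal.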

[13] = test system: Canis familiaris; assay: Decrease in thrombus weight in anesthetized dog coronary artery; type: functional, Canis lupus familiaris; in short: as §5
[14] = test system: Canis familiaris; assay: Hemodynamic activity in anesthetized dog as percent change from baseline (2271 mmHg/s) in left ventricular myocardial activity at 0.1 mg/kg administered intravenously; type: functional, Canis lupus familiaris, Heart left ventricle; settings: route intravenous
[15] = test system: Canis familiaris; assay: Hemodynamic activity in anesthetized dog as percent change in left ventricular myocardial activity from baseline (2271 mmHg/s) at 0.01 mg/kg administered intravenously; type: functional, Canis lupus familiaris, Heart left ventricle; settings: route intravenous; in short: as §1
[16] = test system: Canis familiaris; assay: Hemodynamic activity in anesthetized dog as percent change in left ventricular myocardial activity from baseline (2271 mmHg/s) at 0.003 mg/kg administered intravenously; type: functional, Canis lupus familiaris, Heart left ventricle; settings: route intravenous; in short: as §1
[17] = test system: Canis familiaris; assay: Hemodynamic activity in anesthetized dog as percent change in left ventricular myocardial activity from baseline (2271 mmHg/s) at 0.03 mg/kg administered intravenously; type: functional, Canis lupus familiaris, Heart left ventricle; settings: route intravenous; in short: as §1
[18] = test system: Canis familiaris; assay: Hemodynamic activity in anesthetized dog as percent change in left ventricular myocardial activity from baseline (2271 mmHg/s) at 0.001 mg/kg administered intravenously; type: functional, Canis lupus familiaris, Heart left ventricle; settings: route intravenous; in short: as §1
[19] = test system: Canis familiaris; assay: Hemodynamic activity in anesthetized dog as percent change from baseline (2271 mmHg/s) in left ventricular myocardial activity at 1 mg/kg administered intravenously; type: functional, Canis lupus familiaris, Heart left ventricle; settings: route intravenous
[20] = organism: Canis familiaris; assay: Ratio of positive inotropic activity to peripheral Vasodilator activity in dogs; type: functional, Canis lupus familiaris
In short: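 Inotropic ED20 is the iv bolus dose giving a 20% rise in dP/dtmax in anesthetized dogs. Vasodilator ED20 is the bolus dose into the brachial cannula of a constant-flow perfused forelimb (pentobarbital 30 mg/kg iv then 3.0 mg/kg/h, heparinized) giving a 20% fall in perfusion pressure. Each ED20 was taken from its dose-response curve; the ratio is PI/PV.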

[21] = test system: Canis familiaris; assay: Hemodynamic activity in anesthetized dog as percent change from baseline (2271 mmHg/s) in left ventricular myocardial activity at 0.3 mg/kg administered intravenously; type: functional, Canis lupus familiaris, Heart left ventricle; settings: route intravenous
[22] = test system: Canis familiaris; assay: Hemodynamic activity in anesthetized dog as percent change from baseline (2271 mmHg/s) in left ventricular myocardial activity at 3.1 mg/kg administered intravenously; type: functional, Canis lupus familiaris, Heart left ventricle; settings: route intravenous
In short: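 Anaesthetised dogs were given one compound each, in ascending half-log iv doses 10 min apart, typically four to six doses. Each dose was dissolved in 0.9% saline or dilute HCl (0.1 or 1.0 N), made up with saline, and given as 0.1 mL/kg over 1 min after a 30-min control period. The readout was LV dP/dt_max from a differentiator amplifier, reported as maximum % change from control average ± SEM.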

Row | Structure (SMILES) | Dose [1] | IC50 [2] | IC50 [3] | logP [6] | IC50 [7] | IC50 [8] | Change [14] | also measured
1 | CC1CC(=O)NN=C1/C=C/c1ccc(-n2cnc3ccccc32)cc1 (configuration not stated) | 0.09 mg/kg | – | – | – | – | – | – | –
2 | CC(=O)Nc1ccc(/C=C/C2=NNC(=O)C(C)(C)C2)cc1 | 1 mg/kg | 4000 nM | 250 nM | – | – | – | – | –
3 | CC1CC(=O)N(C)N=C1/C=C/c1ccc(-n2ccnc2)cc1 (configuration not stated) | 1 mg/kg | – | – | – | – | – | – | –
4 | Cc1ncn(-c2ccc(/C=C/C3=NNC(=O)CC3C)cc2)c1C (configuration not stated) | 0.05 mg/kg | 30000 nM | 1500 nM | – | – | – | – | –
5 | Cc1cc(O)nnc1/C=C/c1ccc(-n2ccnc2)cc1 | 0.2 mg/kg | – | – | – | – | – | – | –
6 | CC1CC(=O)NN=C1/C=C/c1ccc(-n2cnc3c2CCCC3)cc1 (configuration not stated) | 0.05 mg/kg | 6000 nM | 600 nM | 3.1 | – | – | – | IC50 [4]: 100 nM; IC50 [5]: 18 nM
7 | CCC(=O)Nc1ccc(/C=C/C2=NNC(=O)CC2C)cc1 (configuration not stated) | 0.2 mg/kg | – | – | – | – | – | – | –
8 | O=C1CCC(CCc2ccc(-n3ccnc3)cc2)=NN1 | 1 mg/kg | – | – | – | – | – | – | –
9 | O=C1CCC(/C=C/c2ccc(-n3cnc4c3CCCC4)cc2)=NN1 | 0.1 mg/kg | 5000 nM | 450 nM | 2.47 | 1700 nM | 1000 nM | – | –
10 | O=C1CCC(/C=C/c2ccc(-n3ccnc3)cc2)=NN1 | 0.02 mg/kg | 6000 nM | 200 nM | 1.21 | – | – | – | IC50 [4]: 1100 nM; IC50 [9]: 400 nM
11 | CC(=O)Nc1ccc(/C=C/C2=NNC(=O)CC2C)cc1 (configuration not stated) | 0.02 mg/kg | – | – | 1.27 | – | – | – | IC50 [4]: 2800 nM; IC50 [5]: 870 nM
12 | CC1CC(=O)NN=C1/C=C/c1ccc(N)cc1 (configuration not stated) | 1 mg/kg | – | – | – | – | – | – | –
13 | CC(Cl)C(=O)Nc1ccc(C2=NNC(=O)CC2C)cc1 (configuration not stated) [AMIPIZONE] | – | 350 nM | 150 nM | 1.4 | 10 nM | 400 nM | – | Increase [10]: 10% and 23%; Increase [11]: 3%; Thrombus weight [12]: 8.3 mg and 4.8 mg and 4.1 mg; Inhibition [13]: 54% and 73% and 77%
14 | CC1CC(O)=NN=C1c1ccc(-n2ccnc2)cc1 (configuration not stated) [CI-930] | – | 4000 nM | 10 nM | 1.29 | 400 nM | 45000 nM | 149% | Change [15]: 51%; Change [16]: 25%; Change [17]: 124%; Change [18]: 11%
15 | CSc1ccc(C(=O)c2[nH]c(=O)[nH]c2C)cc1 [ENOXIMONE] | – | 120000 nM | 15000 nM | – | – | – | 19% | Change [19]: 83%; Change [15]: 5%; Ratio [20]: 0.58; Change [17]: 7%; Change [21]: 47%
16 | O=C1CCC(c2ccc(-n3ccnc3)cc2)=NN1 [IMAZODAN] | – | 20000 nM | 3000 nM | 0.96 | 8000 nM | 17000 nM | 74% | Change [19]: 147%; Change [15]: 10%; Change [17]: 37%; Change [21]: 127%
17 | Nc1cc(-c2ccncc2)c[nH]c1=O [INAMRINONE] | – | 250000 nM | 15000 nM | – | 50000 nM | 500000 nM | 9% | Change [19]: 85%; Change [22]: 165%; Change [21]: 32%
18 | Cc1[nH]c(=O)c(C#N)cc1-c1ccncc1 [MILRINONE] | – | 10000 nM | 100 nM | – | 9000 nM | 350 nM | 113% | Change [19]: 149%; Change [15]: 31%; Change [17]: 78%; Change [21]: 143%
19 | CCc1[nH]c(=O)[nH]c1C(=O)c1ccncc1 [PIROXIMONE] | – | 60000 nM | 15000 nM | – | – | – | 41% | Change [19]: 144%; Change [15]: 8%; Change [17]: 16%; Change [21]: 93%
20 | CC1CC(=O)NN=C1c1ccc(-n2cnc3c2CCCC3)cc1 (configuration not stated) [TETRAHYDROBENXIMIDAZOLE] | – | 4000 nM | 15 nM | 2.52 | 500 nM | 750 nM | – | IC50 [4]: 150 nM; IC50 [9]: 110 nM
